Shown are actives, neighbours in structure and some others; about 3.7% of the full set was active somewhere.
KCNK9 block: KCNK9 potassium channel inhibitors, primary screen, HEK293 cells, thallium flux; Potassium channel subfamily K member 9 (Homo sapiens), Q9NPC2; FluxOR thallium flux fluorescence; stronger effect = lower value; B-score at 10 µM; 1.2% of 310,000 active; AID 488922, 2010;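 active means ratio B-score over 3 SD below the library mean, with starting fluorescence within 5 SD of its mean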;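 further: negative B-score means less thallium flux so channel inhibition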
KCNK3 block: human KCNK3 channel inhibitors, primary screen, CHO cells, FluxOR thallium flux, B-score. Potassium channel subfamily K member 3 (Homo sapiens), O14649. FluxOR fluorescence; stronger effect = lower value. B-score at 10 µM. 0.84% of 340,000 active;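 active means B-score under library mean minus 4 SD, starting fluorescence ratio at most library mean plus 5 SD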;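 further: more negative B-score means stronger inhibition of thallium flux through KCNK3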
hERG rescue: hERG rescue from dofetilide block, primary screen, cell-based, CHO-hERG, FluxOR thallium flux, dofetilide IC70; 0.51% of 310,000 active; dofetilide IC70 present; Voltage-gated inwardly rectifying potassium channel KCNH2 (Homo sapiens), Q12809; activation (rescue from dofetilide block), less the hit threshold, % at 10 µM;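 active means activation above the mean of controls blocked by dofetilide plus 5 SD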;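 further: thallium influx through hERG after potassium depolarization seen as dye fluorescence rise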
Kir21 block: inhibitors of mouse Kir2.1 inward-rectifier potassium channel. Inward rectifier potassium channel 2 (Mus musculus), P35561. HEK293-Kir2.1, FluxOR thallium flux fluorescence; stronger effect = lower value. B-score at 10 µM. 0.85% of 310,000 active. AID 1672, 2009;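 active means fluorescence ratio B-score at or below minus 3 SD of library scores, with starting-brightness B-score within 2 SD, cut at about -4.2 in these data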;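 further: channel flux triggered by added potassium and thallium sulfate stimulus; B-score of peak minus minimum fluorescence over baseline after thallium stimulus; more negative B-score means stronger Kir2.1 block with less thallium influx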
KCNQ1 act: potentiators or activators of KCNQ1 channel, primary screen, cell-based, thallium flux, high-throughput; Potassium voltage-gated channel subfamily KQT member 1 (Homo sapiens), P51787; CHO-K1 KCNQ1, thallium flux FluxOR fluorescence; stronger effect = higher value; B-score at 10 µM; 0.35% of 310,000 active; AID 2648, 2010;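 active means fluorescence ratio B-score, a plate-corrected score, at least three library SD, with initial intensity B-score within 5 SD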
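Material: CHO-K1 cells stably expressing KCNQ1. Medium: assay buffer for compound exposure, DMSO matched across wells. Reagent: K+/Tl+ depolarizing stimulus. Compound dosing: single-concentration screen. Times: 37 °C overnight plating, 90-min dark dye load, 20-min compound pretreatment. Technique: FluxOR Tl+ flux fluorescence.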
KCNQ1 inh: inhibitors of human KCNQ1 channel, primary screen, cell-based, thallium flux, high-throughput; AID 2642, 2010; CHO-K1 KCNQ1, FluxOR thallium flux fluorescence; stronger effect = higher value; Potassium voltage-gated channel subfamily KQT member 1 (Homo sapiens), P51787; 1.3% of 310,000 active; B-score at 10 µM;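 active means compounds whose thallium flux B-score, printed positive for inhibition, exceeds three library SD while starting fluorescence stays within three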;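 further: channel opened by potassium depolarization with thallium stimulus after 20 min compound exposure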
KCNQ1 inh valid: KCNQ1 potassium channel inhibitors, confirmation, cell-based, Tl flux, duplicate | AID 588353, 2011 | KCNQ1 cell line, FluxOR thallium flux fluorescence | inhibition, % at 10 µM | 93% of 1,600 active | shares compounds with KCNQ1 inh;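 active means primary screen active, with duplicate mean exceeding buffer control mean plus 3 SD of buffer wells, cut at about 28% in these data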;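 further: 0% = buffer control ratio and 100% = XE991 inhibitor control ratio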
CHO Tl flux: thallium flux effects in parental CHO cells, counter-screen for KCNQ1 inhibitor project, cell-based, Tl flux. 21% of 1,600 active. shares compounds with KCNQ1 inh. fluorescence ratio (Tl flux) at 10 µM. parental CHO-K1, FluxOR thallium flux fluorescence ratio; stronger effect = lower value; zero means no signal rise above baseline. AID 588366, 2011;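 active means mean of duplicate thallium-flux fluorescence ratios in parental host cells more than 5 SD below the buffer control mean, cut at about 0.38 in these data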;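 further: ratio is peak minus minimum fluorescence divided by baseline fluorescence; actives read low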
KCNQ1 ephys val: KCNQ1 channel inhibitors, confirmation, orthogonal assay, cell-based, automated electrophysiology; 20% of 490 active; KCNQ1-CHO cells, automated patch clamp current; calls only at 10 µM; shares compounds with KCNQ1 inh;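 active means KCNQ1 current drop exceeding 3 SD of negative control wells, seen in both duplicate runs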;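 further: steady state current during a 2 s step from -80 to +40 mV; negative values mean current inhibition and positive values mean potentiation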
KCNQ2 spec: KCNQ2 channel inhibition, selectivity assay for KCNQ1 inhibitor project, cell-based; shares compounds with KCNQ1 inh; KCNQ2 cells, FluxOR thallium flux fluorescence; inhibition, % at 10 µM; 71% of 1,600 active; AID 651746, 2012;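 active means mean percent inhibition of the KCNQ2 thallium signal more than 5 SD above the buffer-only control wells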;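 further: KCNQ2 expressed in CHO cells; 0% = buffer control wells and 100% = XE-991 inhibitor control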
Target sequence (O88943 whole entry, looked up): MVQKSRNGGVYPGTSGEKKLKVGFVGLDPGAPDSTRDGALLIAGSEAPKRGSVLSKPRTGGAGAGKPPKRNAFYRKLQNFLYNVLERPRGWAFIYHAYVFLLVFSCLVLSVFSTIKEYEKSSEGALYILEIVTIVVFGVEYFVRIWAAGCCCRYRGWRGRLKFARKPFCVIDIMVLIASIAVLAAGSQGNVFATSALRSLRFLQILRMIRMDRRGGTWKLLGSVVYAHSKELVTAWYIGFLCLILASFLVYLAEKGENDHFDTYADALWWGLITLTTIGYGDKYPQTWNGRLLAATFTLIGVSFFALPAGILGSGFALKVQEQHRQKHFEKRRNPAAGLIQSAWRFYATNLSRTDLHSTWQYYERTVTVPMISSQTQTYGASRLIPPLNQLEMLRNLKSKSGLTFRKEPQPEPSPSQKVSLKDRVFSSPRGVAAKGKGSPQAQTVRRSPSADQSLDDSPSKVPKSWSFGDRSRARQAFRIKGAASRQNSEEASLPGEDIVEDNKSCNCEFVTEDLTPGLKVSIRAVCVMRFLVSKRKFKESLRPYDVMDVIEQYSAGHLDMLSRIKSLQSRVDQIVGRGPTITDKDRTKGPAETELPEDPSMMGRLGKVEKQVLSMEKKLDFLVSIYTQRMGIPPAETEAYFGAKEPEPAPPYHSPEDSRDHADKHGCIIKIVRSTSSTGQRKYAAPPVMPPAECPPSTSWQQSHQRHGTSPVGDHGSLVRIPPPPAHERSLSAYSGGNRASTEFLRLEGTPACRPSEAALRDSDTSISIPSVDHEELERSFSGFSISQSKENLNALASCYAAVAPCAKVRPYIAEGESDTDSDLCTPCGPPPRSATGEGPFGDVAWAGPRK
KCNQ1 KCNE1 spec: KCNQ1/KCNE1 channel inhibition, selectivity assay for KCNQ1 inhibitor project, CHO-K1 cells, thallium flux, FluxOR. FluxOR thallium flux fluorescence. shares compounds with KCNQ1 inh. inhibition, % at 10 µM. 77% of 1,600 active;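 active means mean percent inhibition of duplicate wells above the buffer-only control mean plus 3 SD of those controls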;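 further: 0% = buffer only wells and 100% = XE-991 inhibitor control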
The depositor's hits bear a star; i = inactive; x = no result shown; + = active, no number.

SMILES	KCNK9 block	KCNK3 block	hERG rescue	Kir21 block	KCNQ1 act	KCNQ1 inh	KCNQ1 inh valid	CHO Tl flux	KCNQ2 spec	KCNQ1 KCNE1 spec	others
C=CC(c1ccccc1)C(C(=O)c1ccccc1)N(C)C (stereo not drawn)	x	i	x	x	x	x	x	x	x	x
CCOc1ccc(C(CC(=O)O)NC(=O)C(CC)c2ccccc2)cc1 (stereo not drawn)	i	i	-4.3	0.24	i	i	x	x	x	x
CC1(C)CC(=O)C(C=Nc2cccnc2/N=C/C2=C(O)CC(C)(C)CC2=O)=C(O)C1	i	i	-6.3	0.83	i	i	x	x	x	x
CC(Nc1ccc(Cl)cc1)c1cc(Cl)ccc1O (stereo not drawn)	i	i	-7.4	-5.81*	i	6*	123.5*	0.483	i	152.5%*
CC1=CC(C)(C)NC(=S)N1C(C)c1ccccc1 (stereo not drawn)	i	i	-5.7	-1.19	i	i	x	x	x	x
Cc1sc2ncnc(N3CCCCC3C)c2c1C (stereo not drawn)	i	i	-13.9	-1.41	i	i	x	x	x	x
O=C(c1ccc(Cl)c(S(=O)(=O)NCc2cccnc2)c1)N1CCCC1	x	i	x	x	x	x	x	x	x	x
CCc1ccc(C(O)(C(C)C)C(CN2CCOCC2)c2ccccc2)cc1 (stereo not drawn)	i	i	-5.5	-1.26	i	6*	65.0*	0.462	i	80.5%*
CC(NC(=O)COc1ccc(-c2nnco2)cc1)c1ccc(Cl)cc1Cl (stereo not drawn)	i	i	-7.3	-2.61	i	i	x	x	x	x
Cc1c(C(=O)NCCC2=CCCCC2)sc2ncnc(N3CCCCC3C)c12 (stereo not drawn)	i	i	-16.8	1.64	i	8*	163.5*	0.327*	150.3%*	+
Cc1cccc(-c2noc(CN(C)C(=O)COc3ccccc3)n2)c1	i	i	-5.3	1.43	i	i	x	x	x	x
CN(Cc1nccn1C)C(=O)CC1C(=O)NCCN1CC(c1ccccc1)c1ccccc1 (stereo not drawn)	i	i	-4.9	0.32	i	i	x	x	x	x
Cc1ccc(Cl)cc1N1CCN(C(=O)CCCn2c(=O)c3cccn3c3cccnc32)CC1	i	i	-8.5	0.63	i	6*	97.5*	0.468	106.7%*	177.0%*	KCNQ1 ephys val=i
O=C(CSC1=NS(=O)(=O)c2ccccc21)Nc1ccccc1	i	i	-23.7	-0.22	i	7*	78.5*	0.4	85.3%*	122.0%*
CCC1=C(OC(=O)N(CC)CC)N2C(=O)OC(=NCc3ccccc3)[C@]2(C)[C@H]2C1=CC[C@H]1C(=O)N(CC(=O)OC)C(=O)[C@H]12	i	i	-8.0	0.25	i	i	x	x	x	x
CCCc1c(-c2ccc(O)cc2)nn(-c2ccc(O)cc2)c1-c1ccc(O)cc1	i	-8.97*	-35.6	-1.81	i	13*	146.5*	0.254*	i	+
CCOCCCNC(=O)c1cc(Cl)c(NC(=O)C2=C(C)OCCS2)cc1OC	i	i	-8.3	-0.24	i	i	x	x	x	x
COc1ccc(-c2csc3ncnc(N4CCN(c5ccccc5Cl)CC4)c23)cc1	i	i	-11.4	0.06	i	9*	105.0*	0.38*	96.3%*	90.5%*
CCCc1cc(C(=O)Nc2cccc3ccccc23)n(C)n1	i	i	-7.8	-1.22	i	i	x	x	x	x
CN(Cc1ccccc1)S(=O)(=O)c1ccc(NS(=O)(=O)Cc2ccccc2)cc1	i	i	-17.4	-0.47	i	8*	130.5*	0.374*	118.3%*	92.5%*
FC(F)(F)c1cccc(NC(=S)NCC2COc3ccccc3O2)c1 (stereo not drawn)	i	i	-22.3	-0.59	i	7*	58.5*	0.49	64.7%*	43.5%*
CC(C(=O)NCc1ccccc1)N1C(=O)c2ccccc2C1=O (stereo not drawn)	i	i	-6.1	1.38	i	7*	28.5*	0.445	i	i
CC[n+]1c(/C=C/Nc2ccccc2)oc2ccccc21	i	i	-9.4	-1.75	i	i	x	x	x	x
CC(C)C(NS(=O)(=O)c1ccc2c(c1)OCCO2)C(=O)NCCc1ccccn1 (stereo not drawn)	i	i	3.5	1.94	i	i	x	x	x	x
CCSc1nnc([C@H](Cc2ccccc2)NC(=O)OC(C)(C)C)o1	i	i	-13.3	-0.41	i	i	x	x	x	x
c1coc(CNc2nc(N3CCCCC3)nc3ccccc23)c1	i	i	-16.0	-4.57*	i	9*	59.5*	0.378*	72.0%*	62.5%*
O=C(NC1CCCCC1)C(c1cccnc1)N(C(=O)c1ccc(Cl)nc1)C1CCCCC1 (stereo not drawn)	i	i	-14.7	1.12	i	22*	0.0	0.502	i	i
Cc1ccccc1OCC(=O)Nc1ccccc1-c1ccccc1	i	i	-9.1	-0.61	i	6*	128.0*	0.393	113.7%*	177.5%*	KCNQ1 ephys val=i
